In ChEMBL document CHEMBL5360543, “Designed multiple ligands for the treatment of type 2 diabetes mellitus and its complications: Discovery of (5-arylidene-4-oxo-2-thioxothiazolidin-3-yl)alkanoic acids active as novel dual-targeted PTP1B/AKR1B1 inhibitors” (Eur J Med Chem, 2023):
pIC50, pKi: −log10 of the molar value. Active and inactive are the calls of the source. The rule behind the calls is not given here.

What was measured:
[1] = target: T1, Aldo-keto reductase family 1 member B1 (Homo sapiens, UniProt P15121); assay: Mixed non-competitive inhibition of human recombinant AKR1B1 expressed in Escherichia coli BL21(DE3)pLysS assessed as apparent dissociation constant for EI complex using L-idose as substrate by secondary plot analysis
Outline: (§1)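 AKR1B1 rates measured at varied L-idose concentrations with and without several inhibitor concentrations, then Lineweaver–Burk analysis. […] Tight binders fitted with the Morrison equation, KM for L-idose taken as 3.8 mM. At least three independent experiments.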

[2] = target: T1, Aldo-keto reductase family 1 member B1; assay: Mixed non-competitive inhibition of human recombinant AKR1B1 expressed in Escherichia coli BL21(DE3)pLysS assessed as apparent dissociation constant for ESI complex using L-idose as substrate by secondary plot analysis; outline: as §1
[3] = target: T1, Aldo-keto reductase family 1 member B1; assay: Reversible inhibition of human recombinant AKR1B1 expressed in Escherichia coli BL21(DE3)pLysS assessed as recovery of enzyme activity using L-idose as substrate measured after extensive dialysis by NADPH oxidation based absorbance analysis; set-up: scale not given: the % may be the effect or the level left
[4] = system: C2C12; assay: Effect on total Akt protein expression in mouse C2C12 cells at 20 uM incubated for 15 mins in presence of insulin by SDS-PAGE analysis; type: functional, cell-based
Outline: (§2)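 C2C12 cells starved 24 h, then given 10 nM insulin, 20 µM compound, or both, for 15 min. Washed in cold PBS, lysed in 1X Laemmli buffer, run on SDS-PAGE, blotted to PVDF. Probed with antibodies to phospho-Akt and total Akt, with actin as loading control. Bands quantified; triplicate, mean ± SD (n = 3).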

[5] = target: T2, Tyrosine-protein phosphatase non-receptor type 2 (Homo sapiens, UniProt P17706); assay: Inhibition of N-terminal polyHis-tagged human recombinant TC-PTPb (1 to 415 residues) expressed in Escherichia coli BL21(DE3)pLysS
T2 sequence (P17706 whole entry): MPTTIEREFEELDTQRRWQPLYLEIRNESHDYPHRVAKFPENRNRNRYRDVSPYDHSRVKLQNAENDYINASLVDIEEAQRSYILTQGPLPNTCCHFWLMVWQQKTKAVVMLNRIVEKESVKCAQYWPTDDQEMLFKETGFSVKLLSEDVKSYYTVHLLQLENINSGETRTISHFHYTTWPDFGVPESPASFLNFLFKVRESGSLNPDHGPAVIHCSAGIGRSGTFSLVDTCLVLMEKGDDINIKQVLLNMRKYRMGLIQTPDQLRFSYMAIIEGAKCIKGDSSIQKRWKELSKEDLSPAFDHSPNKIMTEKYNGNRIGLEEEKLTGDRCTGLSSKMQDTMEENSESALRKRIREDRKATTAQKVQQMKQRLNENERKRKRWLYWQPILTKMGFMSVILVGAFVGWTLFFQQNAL

[6] = target: T1, Aldo-keto reductase family 1 member B1; assay: Inhibition of AKR1B1 in human HLE cells assessed as inhibition of glucose-induced sorbitol accumulation at 2 uM incubated for 24 hrs in presence of glucose; type: cell-based
Outline: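 HLE cells held 24 h in 75 mM D-glucose with or without 2 µM compound; 10 µM sorbinil as reference. Lysates from freeze/thaw and 10,000 × g spin were treated with perchloric acid and neutralized with KOH. Sorbitol assayed and expressed as nmol/mg protein (Bradford). Mean ± SEM of six measurements; one-way ANOVA with Tukey.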

[7] = target: T1, Aldo-keto reductase family 1 member B1; assay: Ratio of Ki for human recombinant AKR1B1 expressed in Escherichia coli BL21(DE3)pLysS assessed as apparent dissociation constant for EI complex to Ki for human recombinant AKR1B1 expressed in Escherichia coli BL21(DE3)pLysS assessed as apparent dissociation constant for ESI complex; outline: as §1
[8] = system: HLE; assay: Cytotoxicity against human HLE cells assessed as reduction in cell viability at 2 uM incubated for 24 to 48 hrs by MTT assay; type: toxicity, cell-based; details: time 24-48 hrs
Outline: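 HLE lens epithelial B3 cells in MEM with 20% FBS at 37 °C, exposed 24 and 48 h to compound in 0.05% DMSO. Then 1 h in MTT 0.5 mg/mL in phosphate buffer pH 7.4, formazan dissolved in 0.04 N HCl/isopropanol, absorbance 563 nm. Mean ± SEM of eleven independent measurements; Student's t test versus untreated cells.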

[9] = target: T3, Tyrosine-protein phosphatase non-receptor type 1 (Mus musculus) (UniProt P35821); assay: Inhibition of PTP1B in mouse C2C12 cells assessed as potentiation of insulin-induced Akt phosphorylation by measuring increase in ratio of pAkt to Akt at 20 uM treated for 15 mins in presence of insulin by western blot analysis; type: cell-based; outline: as §2
T3 sequence (whole entry): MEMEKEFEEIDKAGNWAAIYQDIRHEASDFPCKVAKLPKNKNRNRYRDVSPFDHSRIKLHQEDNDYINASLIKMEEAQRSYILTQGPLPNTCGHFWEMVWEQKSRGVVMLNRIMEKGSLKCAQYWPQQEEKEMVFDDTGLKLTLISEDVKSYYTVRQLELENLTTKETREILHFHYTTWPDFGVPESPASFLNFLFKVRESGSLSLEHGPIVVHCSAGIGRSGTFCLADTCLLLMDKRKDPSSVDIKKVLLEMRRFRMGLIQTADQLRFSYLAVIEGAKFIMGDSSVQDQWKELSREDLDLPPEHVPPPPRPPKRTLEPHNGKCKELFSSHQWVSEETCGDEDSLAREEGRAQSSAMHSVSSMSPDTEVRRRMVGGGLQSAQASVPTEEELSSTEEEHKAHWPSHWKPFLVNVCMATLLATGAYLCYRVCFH

[10] = target: T1, Aldo-keto reductase family 1 member B1; assay: Inhibition of human recombinant AKR1B1 expressed in Escherichia coli BL21(DE3)pLysS using L-idose as substrate by NADPH oxidation based absorbance analysis
[11] = target: T3, Tyrosine-protein phosphatase non-receptor type 1 (Mus musculus); assay: Inhibition of PTP1B in mouse C2C12 cells assessed as increase in Akt phosphorylation by measuring increase in ratio of pAkt to Akt at 20 uM treated for 15 mins by western blot analysis; type: cell-based; outline: as §2
[12] = system: C2C12; assay: Insulin-mimetic activity in mouse C2C12 cells assessed as stimulation of 2-NBDG uptake at 20 uM pretreated with compound and insulin for 15 mins followed by 2-NBDG addition and measured after 3 hrs by flow cytometry; type: functional, cell-based; details: time 195.0 min
Outline: (§3)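 C2C12 cells serum-starved 24 h, then 15 min with 10 nM insulin, 20 µM compound, or both. Washed, then 3 h in starvation medium containing 40 µM 2-NBDG. Trypsinized, washed, and fluorescence measured by flow cytometry. Quadruplicate; mean fluorescence ± SD.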

[13] = system: C2C12; assay: Insulin-mimetic activity in mouse C2C12 cells assessed as stimulation of 2-NBDG uptake at 20 uM pretreated with compound for 15 mins followed by 2-NBDG addition and measured after 3 hrs by flow cytometry; type: functional, cell-based; details: time 195.0 min; outline: as §3
[14] = target: T4, Tyrosine-protein phosphatase non-receptor type 1 (Homo sapiens, UniProt P18031); assay: Non-competitive inhibition of N-terminal polyHis-tagged human PTP1B1 (1 to 303 residues) expressed in Escherichia coli BL21(DE3)pLysS assessed as apparent dissociation constant for ESI complex using pNPP as substrate by Lineweaver-Burk plot analysis
T4 sequence (P18031 whole entry): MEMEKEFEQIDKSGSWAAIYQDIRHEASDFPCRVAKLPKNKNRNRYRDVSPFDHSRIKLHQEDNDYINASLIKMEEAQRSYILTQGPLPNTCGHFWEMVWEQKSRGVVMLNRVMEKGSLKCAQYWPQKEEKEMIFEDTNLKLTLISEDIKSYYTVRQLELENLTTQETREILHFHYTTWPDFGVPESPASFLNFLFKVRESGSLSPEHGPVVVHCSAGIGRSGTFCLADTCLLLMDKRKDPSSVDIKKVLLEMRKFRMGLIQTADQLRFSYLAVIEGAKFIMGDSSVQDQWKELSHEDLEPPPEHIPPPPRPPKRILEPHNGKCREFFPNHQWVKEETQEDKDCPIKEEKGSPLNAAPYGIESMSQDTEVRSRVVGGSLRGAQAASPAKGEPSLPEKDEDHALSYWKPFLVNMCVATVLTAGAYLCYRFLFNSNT
Outline: (§4)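 PTP1B initial pNPP hydrolysis rates measured at seven pNPP concentrations (0.5–25 mM) and at least three inhibitor concentrations, in triplicate. Data fitted to Michaelis–Menten; KM and Vmax dependence on inhibitor analysed by Lineweaver–Burk plots.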

[15] = target: T4, Tyrosine-protein phosphatase non-receptor type 1; assay: Non-competitive inhibition of N-terminal polyHis-tagged human PTP1B1 (1 to 303 residues) expressed in Escherichia coli BL21(DE3)pLysS assessed as apparent dissociation constant for EI complex using pNPP as substrate by Lineweaver-Burk plot analysis; outline: as §4
[16] = target: T5, Tyrosine-protein phosphatase non-receptor type 1 (Homo sapiens) (UniProt P18031); assay: Reversible inhibition of N-terminal polyHis-tagged human PTP1B1 (1 to 303 residues) expressed in Escherichia coli BL21(DE3)pLysS using pNPP as substrate pretreated with enzyme for 60 mins followed by 400-fold dilution with buffer containing substrate and measured after 15 mins by spectrophotometric analysis; details: time 75.0 min
T5 sequence (whole entry): T4 sequence (P18031 whole entry)
Outline: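 PTP1B incubated 60 min at 37 °C with saturating inhibitor, then diluted 400-fold into assay buffer containing 2.5 mM pNPP. Stopped after 15 min with 0.2 M KOH; absorbance read at 400 nm. Normalized to enzyme diluted with DMSO; mean ± SEM (n = 3).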

[17] = system: C2C12; assay: Effect on total Akt protein expression in mouse C2C12 cells at 20 uM incubated for 15 mins by SDS-PAGE analysis; type: functional, cell-based; outline: as §2
[18] = target: T4, Tyrosine-protein phosphatase non-receptor type 1; assay: Inhibition of N-terminal polyHis-tagged human PTP1B1 (1 to 303 residues) expressed in Escherichia coli BL21(DE3)pLysS using pNPP as substrate by spectrophotometric analysis
Outline: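 His-tagged human PTP1B (1–303) from E. coli BL21(DE3)pLysS, assayed in 0.075 M β,β-dimethylglutarate pH 7.0 with 1 mM EDTA, 0.1 mM DTT and pNPP. Reaction stopped with 0.1 M KOH; p-nitrophenol read at 400 nm. IC50 from 15–16 inhibitor concentrations in triplicate, normalized to control, fitted by nonlinear regression. Single-point residual activity at 5 µM.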

[19] = system: C2C12; assay: Cytotoxicity against mouse C2C12 cells assessed as reduction in cell viability at 20 uM incubated for 24 hrs by MTT assay; type: toxicity, cell-based; details: c2c12, 24 h
Outline: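 C2C12 myoblasts were differentiated for 96 h in DMEM with 2% horse serum, then held 24 h in complete medium with 20 µM compound, DMSO vehicle as control. MTT 0.5 mg/mL was added, cells lysed in DMSO, absorbance read, and values normalized to vehicle. Quadruplicate, mean ± SD (n = 4).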

[20] = target: T4, Tyrosine-protein phosphatase non-receptor type 1; assay: Mixed non-competitive inhibition of N-terminal polyHis-tagged human PTP1B1 (1 to 303 residues) expressed in Escherichia coli BL21(DE3)pLysS assessed as apparent dissociation constant for EI complex using pNPP as substrate by Lineweaver-Burk plot analysis; outline: as §4
[21] = target: T4, Tyrosine-protein phosphatase non-receptor type 1; assay: Mixed non-competitive inhibition of N-terminal polyHis-tagged human PTP1B1 (1 to 303 residues) expressed in Escherichia coli BL21(DE3)pLysS assessed as apparent dissociation constant for ESI complex using pNPP as substrate by Lineweaver-Burk plot analysis; outline: as §4
[22] = species: Homo sapiens; assay: Selectivity index, ratio of IC50 for inhibition of N-terminal polyHis-tagged human recombinant TC-PTPb (1 to 415 residues) expressed in Escherichia coli BL21(DE3)pLysS to IC50 for inhibition of N-terminal polyHis-tagged human PTP1B1 (1 to 303 residues) expressed in Escherichia coli BL21(DE3)pLysS

SMILES	pKi [1]	pKi [2]	Activity [3] [%]	pIC50 [5]	Ratio Ki [7]	inhibition [9]	pIC50 [10]	inhibition [11]	pKi [14]	pKi [15]	inhibition [16]	pIC50 [18]	Activity [19]	also measured
O=C(O)CN1C(=O)/C(=C/c2cccc(OCCCCc3ccccc3)c2)SC1=S	7.10	7.52	> 90	5.05	2	Active	7.22	Active	5.37	5.34	Active	5.37	Non-Toxic	Activity [4]: inactive; inhibition [6]: Active; Activity [8]: Non-Toxic; Activity [12]: Active; Activity [13]: Active; Activity [17]: inactive
O=C(O)CCN1C(=O)/C(=C/c2ccc(OCCCCc3ccccc3)cc2)SC1=S				5.04		Active	4.22	Active			Active	5.54	Non-Toxic	pKi [20]: 6.22; pKi [21]: 5.62
O=C(O)CN1C(=O)/C(=C/c2ccc(OCCCCc3ccccc3)cc2)SC1=S	5.89	6.39	> 90	3.72	2	inactive	6.48	inactive	4.76	4.92	Active	5.40	Non-Toxic	Ratio IC50 [22]: 48
